In ChEMBL document CHEMBL4014306, “Pyrazolopyrimidines as Potent Stimulators for Transient Receptor Potential Canonical 3/6/7 Channels” (J Med Chem, 2017):
The source made the active and inactive calls. No cut-off for these calls is given here.

Legend:
Type in all cases: cell-based
Rattus norvegicus = species on record: Rattus norvegicus; assay: Agonist activity at TRPC6 in rat primary glomerular mesangial cells assessed as increase in intracellular calcium level at 1 uM by Fluo4-AM dye-based fluorescence assay
Method in brief: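 Rat glomerular mesangial cells, isolated by graded sieving from male Sprague–Dawley rats, collagenase-digested, cultured in RPMI 1640 with 17% FBS. Grown overnight on coverslips, then loaded with 10 μM Fluo4-AM and 0.02% pluronic F-127 for 1 h at 37 °C in 1 mM Ca2+ saline, pH 7.4. Compound at 1 μM. Confocal imaging, ex 488/em 515 nm, read as F/F0. For the 2-APB condition, 30 μM 2-APB for 2 min beforehand and kept during compound application.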

[1] = Selectivity ratio of EC50 for mouse TRPC6 expressed in HEK293 cells co-expressing Gq11-PLCbeta fused M5 receptor assessed as increase in intracellular calcium level to EC50 for human TRPC3 expressed in HEK293 cells assessed as induction of membrane depolarization in presence of 0.5 mM Ca2+
[2] = target: T1, Short transient receptor potential channel 6 (Mus musculus) (UniProt Q61143); assay: (§1) Agonist activity at mouse TRPC6 expressed in HEK293 cells co-expressing Gq11-PLCbeta fused M5 receptor assessed as increase in intracellular calcium level by Fluo-4-AM dye-based fluorescence assay
T1 sequence (whole entry): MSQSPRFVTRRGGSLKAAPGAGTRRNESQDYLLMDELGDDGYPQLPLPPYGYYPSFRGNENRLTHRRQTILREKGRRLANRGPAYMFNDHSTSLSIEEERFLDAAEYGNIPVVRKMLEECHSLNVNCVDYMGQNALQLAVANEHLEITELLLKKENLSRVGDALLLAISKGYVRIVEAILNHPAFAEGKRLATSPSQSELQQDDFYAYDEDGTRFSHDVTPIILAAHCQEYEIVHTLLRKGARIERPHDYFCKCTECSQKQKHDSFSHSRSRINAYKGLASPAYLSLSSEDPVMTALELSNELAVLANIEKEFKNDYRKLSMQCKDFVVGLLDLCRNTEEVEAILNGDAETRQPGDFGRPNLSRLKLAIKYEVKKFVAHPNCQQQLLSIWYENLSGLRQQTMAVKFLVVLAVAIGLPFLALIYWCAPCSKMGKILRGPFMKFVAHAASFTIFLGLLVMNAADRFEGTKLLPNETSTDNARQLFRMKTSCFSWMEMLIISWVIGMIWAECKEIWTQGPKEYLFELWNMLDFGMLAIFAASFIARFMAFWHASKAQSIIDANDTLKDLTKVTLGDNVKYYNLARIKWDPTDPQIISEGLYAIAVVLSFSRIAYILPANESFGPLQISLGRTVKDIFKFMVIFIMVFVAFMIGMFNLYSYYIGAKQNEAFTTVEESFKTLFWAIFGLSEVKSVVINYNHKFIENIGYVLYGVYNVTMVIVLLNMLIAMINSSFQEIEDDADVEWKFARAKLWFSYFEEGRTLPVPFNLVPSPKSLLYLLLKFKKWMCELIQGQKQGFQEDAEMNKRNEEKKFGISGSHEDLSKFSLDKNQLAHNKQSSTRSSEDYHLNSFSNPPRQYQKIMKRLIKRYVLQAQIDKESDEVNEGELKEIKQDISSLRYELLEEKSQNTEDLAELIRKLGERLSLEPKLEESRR
Method in brief: (§2)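 Stable HEK293 line coexpressing mouse TRPC6 and M5 receptor, held under G418 and hygromycin B. Cells are loaded with Fluo4-AM or Fluo8-AM in 2 mM Ca2+ extracellular solution at pH 7.4 with 2 mM probenecid, and read at 32 °C as ΔF/F0.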

[3] = target: T2, Short transient receptor potential channel 6 (Mus musculus, UniProt Q61143); assay: as §1; method in brief: as §2
T2 sequence (Q61143 whole entry): T1 sequence (whole entry)

[4] = target: T3, Short transient receptor potential channel 7 (Homo sapiens) (UniProt Q9HCX4); assay: (§3) Agonist activity at human TRPC7 receptor expressed in HEK293 cells assessed as induction of channel current in presence of 0.1 mM Ca2+ by whole cell patch-clamp method
T3 sequence (whole entry): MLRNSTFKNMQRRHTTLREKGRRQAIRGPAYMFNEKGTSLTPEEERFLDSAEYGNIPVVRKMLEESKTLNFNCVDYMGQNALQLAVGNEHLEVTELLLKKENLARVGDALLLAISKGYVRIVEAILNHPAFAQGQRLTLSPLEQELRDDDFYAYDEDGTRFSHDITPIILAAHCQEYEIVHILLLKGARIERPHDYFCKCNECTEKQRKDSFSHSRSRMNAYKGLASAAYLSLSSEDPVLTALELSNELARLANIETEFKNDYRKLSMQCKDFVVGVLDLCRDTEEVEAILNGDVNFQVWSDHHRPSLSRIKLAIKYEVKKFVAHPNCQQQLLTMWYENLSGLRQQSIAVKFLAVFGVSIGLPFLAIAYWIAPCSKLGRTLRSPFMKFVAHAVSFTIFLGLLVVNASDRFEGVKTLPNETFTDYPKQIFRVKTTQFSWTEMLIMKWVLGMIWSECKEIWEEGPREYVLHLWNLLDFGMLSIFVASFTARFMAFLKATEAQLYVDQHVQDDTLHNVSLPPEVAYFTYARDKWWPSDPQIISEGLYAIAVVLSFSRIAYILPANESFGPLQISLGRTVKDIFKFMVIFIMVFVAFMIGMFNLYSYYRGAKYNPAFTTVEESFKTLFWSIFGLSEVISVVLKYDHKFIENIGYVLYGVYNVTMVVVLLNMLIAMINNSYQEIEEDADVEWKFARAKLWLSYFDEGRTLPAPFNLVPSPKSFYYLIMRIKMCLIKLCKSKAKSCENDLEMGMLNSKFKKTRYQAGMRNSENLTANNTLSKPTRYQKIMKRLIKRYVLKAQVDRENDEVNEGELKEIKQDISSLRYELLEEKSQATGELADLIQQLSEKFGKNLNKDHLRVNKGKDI
Method in brief: (§4)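 Whole-cell voltage clamp on doxycycline-induced stable HEK293 TRPC7 cells. Pipette (mM): 110 CsCl, 10 HEPES, 10 BAPTA, 1 MgCl2, 4.77 CaCl2 (400 nM free Ca2+), pH 7.2. Bath has 0.1 mM CaCl2, and compound is perfused in bath at increasing concentrations. Ramps run from +100 to −100 mV (100 ms) every 1 s from a 0 mV hold.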

[5] = target: T4, Short transient receptor potential channel 7 (Homo sapiens, UniProt Q9HCX4); assay: as §3; method in brief: as §4
T4 sequence (Q9HCX4 whole entry): T3 sequence (whole entry)

SMILES: Cc1nn2c(O)cc(C3CCN(C(=O)OCc4ccccc4)CC3)nc2c1-c1ccc(F)cc1
- Activity (Rattus norvegicus): Active

SMILES: CCOC(=O)N1CCC(c2cc(O)n3nc(C)c(-c4ccc(C(F)(F)F)cc4)c3n2)CC1
- Ratio EC50 [1]: > 70

SMILES: CCOC(=O)N1CCC(c2cc(O)n3nc(C)c(-c4ccc(F)cc4)c3n2)CC1
- Activity [2]: Dose-dependent effect
- EC50 [3]: 7.2 µM
- Activity [4]: Dose-dependent effect
- EC50 [5]: 1.13 µM
